Values after ≈ are worked out from the molar mass of the structure shown.
Experiments:
human sEH = target: T1, human sEH (Homo sapiens, UniProt P34913); experiment: FRET-based displacement assay for inhibitor dissociation from sEH; type: binding
T1 sequence (P34913 1-555): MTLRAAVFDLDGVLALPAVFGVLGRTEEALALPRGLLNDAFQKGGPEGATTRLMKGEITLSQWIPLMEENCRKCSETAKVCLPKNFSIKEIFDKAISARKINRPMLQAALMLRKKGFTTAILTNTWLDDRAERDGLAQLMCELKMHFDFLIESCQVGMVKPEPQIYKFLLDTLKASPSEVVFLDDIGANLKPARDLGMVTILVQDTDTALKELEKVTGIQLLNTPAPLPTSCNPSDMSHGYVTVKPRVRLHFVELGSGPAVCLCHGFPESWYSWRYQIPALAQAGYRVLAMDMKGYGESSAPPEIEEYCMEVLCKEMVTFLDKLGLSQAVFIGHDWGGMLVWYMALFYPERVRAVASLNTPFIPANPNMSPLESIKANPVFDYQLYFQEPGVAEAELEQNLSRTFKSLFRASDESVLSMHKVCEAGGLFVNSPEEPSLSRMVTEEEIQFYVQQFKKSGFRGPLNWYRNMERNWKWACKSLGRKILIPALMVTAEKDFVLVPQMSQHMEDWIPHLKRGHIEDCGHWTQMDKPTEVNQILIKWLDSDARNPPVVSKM

[1] = Cassette dosing pharmacokinetics in rats; type: in vivo; details: male, Sprague-Dawley, rat, whole blood, po, 1 mg/kg
Method in brief: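 Test compounds were given as a cassette cocktail at 1 mg/kg each, p.o. in PEG300, to groups of 4 rats or 4 mice. Blood was taken by tail vein at set intervals and group averages were used.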

Water solubility = type: physicochemical; details: DI water, 37 °C, thermodynamic from solid
Method in brief: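 2–5 mg of solid was shaken in water for 2 days at 37 °C. The solution was filtered through PTFE, diluted twofold in MeOH containing 15 nM B-12, and quantified by LC/MS/MS.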

FAAH = target: T2, FAAH (Mus musculus, UniProt O08914); type: in vivo; details: mice, 1 mg/kg i.p. in DMSO, 4 h after dosing
T2 sequence (O08914 1-579): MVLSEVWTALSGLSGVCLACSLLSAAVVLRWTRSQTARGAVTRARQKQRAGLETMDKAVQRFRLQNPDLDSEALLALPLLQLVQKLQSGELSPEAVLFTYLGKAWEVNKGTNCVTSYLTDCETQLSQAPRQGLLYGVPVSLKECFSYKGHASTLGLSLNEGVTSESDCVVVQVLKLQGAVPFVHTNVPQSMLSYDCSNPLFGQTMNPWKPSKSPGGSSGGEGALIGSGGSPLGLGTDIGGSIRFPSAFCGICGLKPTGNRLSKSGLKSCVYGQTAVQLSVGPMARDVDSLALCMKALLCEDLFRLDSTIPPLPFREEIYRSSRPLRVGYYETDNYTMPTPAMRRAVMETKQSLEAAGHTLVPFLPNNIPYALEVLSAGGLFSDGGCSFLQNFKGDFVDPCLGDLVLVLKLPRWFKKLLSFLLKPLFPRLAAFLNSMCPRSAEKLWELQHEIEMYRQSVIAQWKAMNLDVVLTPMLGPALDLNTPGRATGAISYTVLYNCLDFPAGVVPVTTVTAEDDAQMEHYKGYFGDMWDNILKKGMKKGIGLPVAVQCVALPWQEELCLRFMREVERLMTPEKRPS
Method in brief: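 Male Swiss Webster mice got test compound in 20 μL DMSO i.p. and were killed 4 h later. Tissue was homogenized about fivefold by weight in 20 mM phosphate, pH 7.4, 5 mM EDTA, then diluted 1000-fold (liver) or 100-fold (brain) in 100 mM phosphate, pH 8.0, 0.1% BSA. OMP (100 μM final) hydrolysis was read by fluorescence (303/394 nm) for 10 min, normalized to BCA protein, and expressed as % of vehicle.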

human CES2 = target: T3, human CES2 (Homo sapiens, UniProt O00748); experiment: Esterase assay, CES2; type: biochemical
T3 sequence (O00748 27-559): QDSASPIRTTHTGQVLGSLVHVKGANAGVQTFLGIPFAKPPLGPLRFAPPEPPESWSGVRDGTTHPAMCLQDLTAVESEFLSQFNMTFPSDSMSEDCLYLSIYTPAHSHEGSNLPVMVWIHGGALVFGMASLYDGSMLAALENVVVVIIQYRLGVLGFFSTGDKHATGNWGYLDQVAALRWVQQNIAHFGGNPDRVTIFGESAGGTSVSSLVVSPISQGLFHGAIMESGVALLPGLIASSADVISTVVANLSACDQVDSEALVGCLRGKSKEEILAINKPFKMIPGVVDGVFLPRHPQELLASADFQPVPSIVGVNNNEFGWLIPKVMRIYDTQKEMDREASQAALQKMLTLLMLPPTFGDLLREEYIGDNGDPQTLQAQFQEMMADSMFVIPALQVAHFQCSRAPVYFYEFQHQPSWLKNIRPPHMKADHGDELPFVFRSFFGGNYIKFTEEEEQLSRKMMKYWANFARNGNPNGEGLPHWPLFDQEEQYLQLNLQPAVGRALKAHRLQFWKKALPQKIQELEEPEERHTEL
Method in brief: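 Crude recombinant human CES2 extract was used with 5 min inhibitor preincubation in 0.1 M sodium phosphate, pH 8, 0.1 mg/mL BSA, 2% final DMSO. Substrate was cyano(6-methoxynaphthalen-2-yl)methyl acetate (50 μM final). […] Triplicates.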

Compound	t1/2 (half-life on the enzyme) (human sEH; human sEH) [min]	koff (human sEH; read-out: koff × 10^–3) [s⁻¹]	AUC [1] [µM·h]	Cmax [1] [nM]	solubility at 2 days (Water solubility) [nM]	residual brain FAAH activity, % of control (FAAH; brain) [%]	residual liver FAAH activity, % of control (FAAH; liver) [%]	IC50 (human CES2) [µM]
O=C(Nc1ccc(C(F)(F)F)cc1F)N1CCC(Cc2cccc(Oc3ccc(C(F)(F)F)cn3)c2)CC1 [compound 18]	4.4	2.7	0.6	58	2.8 (≈ 1.52 ng/mL)	–	–	–
O=C(Nc1cccnc1)N1CCC(Cc2cccc(Oc3ccc(C(F)(F)F)cn3)c2)CC1 [PF-3845, reference compound]	–	–	–	–	–	0.2 ± 0.1	22 ± 2	1.1
